Sampled rows, rich in hits. Any-hit rate of the full collection: about 2.3%.
TRPC4 PAM: allosterically enhances the mouse TRPC4 cation channel; Q9QUQ5; HEK293 TRPC4beta/mu-opioid, DAMGO EC20, Fluo-4 Ca2+ flux; active compounds read high; B-score at 10 µM; hit rate 0.42% among 310,000;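 active means B-score of calcium response area above 5 SD of library B-scores, with initial fluorescence ratio within 5 SD of library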
TRPC4 block: blocks the mouse TRPC4 cation channel; HEK293 TRPC4beta/mu-opioid, DAMGO-evoked Fluo4 calcium flux; active compounds read low; B-score at 10 µM; Q9QUQ5; hit rate 0.39% among 300,000;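 active means B-score over 3 SD under the library average, no early fluorescence shift, positive overall ratio signal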
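Assay system: HEK293 cells with stable TRPC4beta plus mu-opioid receptor expression; Probe or stimulus: DAMGO in two steps, submaximal then maximal; Dosing: single-point compound dosing; Measured by: Fluo4 calcium-dye fluorescence, kinetic read; Read-out basis: B score from integrated Fluo4 fluorescence ratio.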
TRPC6 act: mouse TRPC6 channel activation | HEK293-TRPC6 membrane potential dye fluorescence; active compounds read high | B-score at 10 µM | hit rate 0.13% among 310,000 | AID 2550;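 active means B-score of the integrated fluorescence ratio above library mean plus 3 SD, and starting fluorescence ratio within library mean plus 5 SD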;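 further: higher score means more depolarization so channel activation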
Target sequence (Q61143 whole entry, looked up): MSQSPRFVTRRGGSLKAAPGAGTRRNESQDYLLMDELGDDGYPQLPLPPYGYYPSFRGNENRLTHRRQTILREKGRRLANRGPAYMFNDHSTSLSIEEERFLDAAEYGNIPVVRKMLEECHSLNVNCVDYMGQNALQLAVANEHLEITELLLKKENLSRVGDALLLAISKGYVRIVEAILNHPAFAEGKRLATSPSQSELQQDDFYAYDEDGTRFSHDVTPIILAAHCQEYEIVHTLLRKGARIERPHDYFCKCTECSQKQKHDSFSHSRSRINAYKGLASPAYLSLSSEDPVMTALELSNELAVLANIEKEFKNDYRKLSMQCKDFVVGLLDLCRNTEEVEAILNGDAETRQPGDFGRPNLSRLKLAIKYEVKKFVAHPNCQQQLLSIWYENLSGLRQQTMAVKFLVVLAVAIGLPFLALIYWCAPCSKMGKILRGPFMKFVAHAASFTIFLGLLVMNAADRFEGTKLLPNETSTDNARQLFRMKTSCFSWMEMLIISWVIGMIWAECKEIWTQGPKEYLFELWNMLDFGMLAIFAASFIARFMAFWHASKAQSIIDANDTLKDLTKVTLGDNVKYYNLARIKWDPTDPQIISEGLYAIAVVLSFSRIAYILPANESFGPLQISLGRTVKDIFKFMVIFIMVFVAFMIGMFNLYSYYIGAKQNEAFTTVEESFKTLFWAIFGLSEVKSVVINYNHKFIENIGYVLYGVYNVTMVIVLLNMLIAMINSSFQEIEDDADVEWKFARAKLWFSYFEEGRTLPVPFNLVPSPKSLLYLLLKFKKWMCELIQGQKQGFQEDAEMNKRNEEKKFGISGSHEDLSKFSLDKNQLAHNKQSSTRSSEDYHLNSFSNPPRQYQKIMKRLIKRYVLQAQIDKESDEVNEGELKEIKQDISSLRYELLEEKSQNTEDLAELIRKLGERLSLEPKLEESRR
TRPC6 inh: mouse TRPC6 channel inhibition; Q61143; HEK293-TRPC6, membrane potential dye, ACh-evoked depolarization; active compounds read low; B-score at 10 µM; hit rate 1.1% among 310,000;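 active means B-score under library mean minus 3 SD, initial fluorescence not abnormally high, positive integrated signal ratio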;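 further: B-score derived from integrated fluorescence ratio over the kinetic read; more negative B-score means stronger inhibition of depolarization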
TRPC4 act: activators of mouse TRPC4 channel. Q9QUQ5. HEK293 TRPC4beta/mu-opioid, Fluo4 calcium fluorescence; active compounds read high. B-score at 10 µM. hit rate 0.49% among 310,000. AID 2237;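 active means B-score above 5 SD of library B-scores, and initial fluorescence ratio not above library mean plus 5 SD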;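 further: positive B-score marks a calcium rise read as TRPC4 activation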
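Assay system – TRPC4beta and mu-opioid receptor HEK293 stable cells · Measured by – Fluo4 fluorescence, kinetic · Schedule – dye loading 45 min room temperature, 110 s kinetic read · Read-out – B-scored integrated calcium fluorescence ratio · Controls – buffer and maximal DAMGO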
Numbers stand for hits; i = inactive.

SMILES	TRPC4 PAM	TRPC4 block	TRPC6 act	TRPC6 inh	TRPC4 act
COc1ccc(S(=O)(=O)Nc2ncccc2C)c2ccccc12	11	i	i	i	i
Cc1ccc(CN2CCN(Cc3cccc4nccnc34)CC2CCO)cc1 (centres undefined)	i	i	i	i	i
COC(=O)c1ccc(NC(=O)C2CCCN(S(C)(=O)=O)C2)cc1 (centres undefined)	i	i	i	i	i
CNC[C@@H](Cc1ccccc1)NC[C@@H](CC1CCCCC1)NCCCc1ccccc1	i	i	i	i	77
CCN1CCN(c2ccc(S(=O)(=O)N3CCCCC3)cc2NC(=O)COc2ccc(F)cc2Cl)CC1	12	i	i	i	i
CC1CC(C)CN(CCCNC(=O)CCC(=O)N2CCOc3ccccc32)C1 (centres undefined)	i	i	i	i	73
CC1CC(C)CN(CCCNS(=O)(=O)c2cc(Br)cc3c2N(C(=O)C2CC2)CC3)C1 (centres undefined)	i	i	i	i	115
O=C1CCC(=O)N1Cc1c(Cl)cccc1Cl	i	i	i	i	i
CCn1c(=O)cc(OCC(=O)N2CCN(c3cccc(C(F)(F)F)c3)CC2)c2ccccc21	11	i	i	i	i
CCOP(=O)(OCC)c1nc(-c2cccc3ccccc23)oc1NCc1ccc(OC)cc1	13	i	i	i	i
O=C(NC1CCN(Cc2ccccc2)CC1)c1cccc(S(=O)(=O)Nc2ccc(Br)cc2)c1	i	i	i	i	i
O=C(Nc1ccc(F)cc1F)NC1CCCCCCC1	i	i	i	i	i
CCOC(=O)C1(Cc2ccc(Cl)cc2)CCN(Cc2cn(CC)nc2C)CC1	i	-6	i	i	68
CCOc1ccc(S(=O)(=O)N2CCCC(C(=O)N3CCOCC3)C2)cc1Cl (centres undefined)	i	i	i	i	i
CC(C)(C)c1ccccc1NC(=O)NC1CCN(Cc2c(F)cccc2Cl)CC1	i	i	i	i	116
Cc1cc2c3c([nH]c2cc1S(=O)(=O)NCCCOC(C)C)CC(C)(C)CC3=O	i	i	i	i	i
C=CCNC(=O)C(=O)Nc1ccc2c(c1)N(S(=O)(=O)c1cccs1)CCC2	i	i	i	i	i
COc1ccc(NC(=O)C2CCCN(c3nn4c(=O)cc(C)nc4s3)C2)cc1 (centres undefined)	i	i	i	i	i
CCCCOc1ccc(Nc2cc(Cl)ccc2C(=O)O)cn1	i	-7	i	i	i
Cn1c(-c2ccccc2)cnc1NCc1ccccc1	i	-6	i	i	i
CCC(C)c1ccccc1NC(=O)c1cc(C)no1 (centres undefined)	i	i	i	i	i
O=C(Nc1ccc(C2=NCCN2)cc1)c1ccc(Cl)c(C(=O)Nc2ccc(C3=NCCN3)cc2)c1	i	i	14.2	i	i
COC(=O)C1C(c2ccccc2)C(C(=O)N2CCN(C)CC2)C1c1ccccc1 (centres undefined)	i	i	i	i	64
CC(=O)OC(c1nc2ccccc2c(=O)n1C1CC2(OC1=O)c1ccccc1N1C(=O)C(C)(C)N(O)C12)C(C)C (centres undefined)	i	i	i	i	83
CC(C)c1ccc([N+](=O)[O-])cc1S(=O)(=O)N1CCN(C)CC1	i	i	i	i	i
SMILES	TRPC4 PAM	TRPC4 block	TRPC6 act	TRPC6 inh	TRPC4 act
CC(=O)c1ccc(N2CCN(C(=O)/C=C/c3ccc(S(=O)(=O)NCc4ccco4)cc3)CC2)cc1	12	i	i	i	i
C1CCN(c2nc(N3CCCC3)nc(N3CCNCC3)n2)C1	16	i	i	i	i
COc1cc(C(=O)N2CCc3ccccc32)ccc1OCc1c(C)noc1C	i	i	i	i	i
CC(C)CC(=O)Nc1nnc(SCC(=O)Nc2nccs2)s1	i	i	i	i	i
CCc1nc(SCC(=O)N2CCCc3ccccc32)c2oc3ccccc3c2n1	i	-5	i	i	i
O=C(COc1cc2oc(=O)c3c(c2cc1Cl)CCC3)NCc1ccncc1	i	i	i	i	i
NC1=C(c2ccccc2)C(=O)NC1=O	i	i	i	i	i
CN(C1CCCCC1)S(=O)(=O)c1cccc2nsnc12	i	i	i	i	i
CCOC(=O)C1=C(N)OC2=C(C(=O)CC(C)(C)C2)C1c1ccc(C)s1 (centres undefined)	i	i	i	i	i
CCOc1ccc(NS(=O)(=O)c2ccc(C(=O)N3CCCC(C)C3)cc2)cc1 (centres undefined)	i	i	i	i	54
COc1ccc(C(CNC(=O)c2cc(SC)ccc2Cl)N(C)C)cc1 (centres undefined)	i	i	i	i	118
O=C(OCc1nnc(-c2ccccc2)o1)c1ccc(Cl)cc1	i	i	i	i	i
CCCCCCCn1c2c(c(=N)c3c1CCC3)CCCC2	i	i	i	-6.04	i
COc1cc2nc(Nc3ccc(C)c(Cl)c3)nc(N)c2cc1OC	i	i	i	i	i
COc1ccc(-c2csc(NC(=O)Cc3cccc4ccccc34)c2C(=O)O)cc1	i	-7	i	i	i
NC(=O)N/N=C1\c2ccccc2-c2c(C(N)=O)cccc21	i	-5	i	i	i
CC1CCN(S(=O)(=O)c2cc(C(=O)Nc3ccccn3)ccc2Br)CC1	i	i	i	i	i
O=S(=O)(c1ccccc1)c1nnn2c1nc(NC1CCN(Cc3ccccc3)CC1)c1cc(Cl)ccc12	i	-6	i	i	148
COc1ccc(Cl)cc1N1C(=O)CN(Cc2cc(OC)c(OC)c(OC)c2)C1=S	i	i	i	i	i
CCn1c2ccccc2c2cc(/C=N/NC(=O)c3ccc(O)cc3)ccc21	i	i	i	i	i
O=C(N/N=C/c1sc(N2CCOCC2)nc1-c1ccccc1)c1ccc(O)cc1	i	i	i	i	i
NC(=O)c1ccc(N2CCN(c3ncc(C(F)(F)F)cc3Cl)CC2)cc1	17	i	i	i	i
Cc1ccc(N(CCC#N)C(=O)COC(=O)C2CCN(c3ccc(C(F)(F)F)cn3)CC2)cc1	i	i	i	i	i
Cc1ccsc1C(C(=O)NC(C)(C)C)N(C(=O)c1csnn1)c1ccccc1 (centres undefined)	i	i	i	i	i
CCOC(=O)C1(Cc2cccc(OC)c2)CCN(Cc2ccc(OC)c(OC)c2)CC1	i	i	i	i	i
SMILES	TRPC4 PAM	TRPC4 block	TRPC6 act	TRPC6 inh	TRPC4 act
COc1ccc(CCNC(=O)c2ccc(OCC(=O)N3CCOCC3)c(OC)c2)cc1OC	i	i	i	i	i
CC(C)Cc1csc(NC(=O)c2ccc(Cl)cc2)c1C(=O)O	i	i	i	i	48
O=C(NNC(=O)C12CC3CC(CC(C3)C1)C2)c1csc(N2CCOCC2)n1	i	i	i	i	i
Cc1ccc(S(=O)(=O)NCC(C)n2nc(C)nc2C)cc1 (centres undefined)	i	i	i	i	i
Cc1ccc(NS(=O)(=O)c2ccc(C(=O)N3CC(C)CC(C)C3)cc2)cc1 (centres undefined)	i	i	i	i	104
CN1c2ccc([N+](=O)[O-])cc2N(C)C1(C)c1ccccc1 (centres undefined)	i	i	i	i	i
